This is an account of results in ChEMBL document CHEMBL1131807, “Synthesis and in vitro evaluation of novel highly potent coumarin inhibitors of gyrase B” (1999).

Assay type in all cases: functional
Test [1] deals with Staphylococcus aureus. Briefly: Antibacterial activity against Staphylococcus aureus 011HT3 strain. A digest of the protocol:
(§1)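 MIC measured by twofold serial dilution in broth microdilution format and read after 24 hours of incubation. The resistance phenotype of each strain (ofloxacin, oxacillin, erythromycin, novobiocin, teicoplanin or vancomycin) was recorded alongside.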

In test [2] the test system is Staphylococcus aureus. Briefly: Antibacterial activity against ofloxacin, oxacillin and erythromycin resistant Staphylococcus aureus strain 011GO76. An outline of the steps: (§2)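 MIC in µg/mL by twofold broth microdilution, read after 24 h incubation. Resistance phenotypes of the strains are as listed for each strain (ofloxacin, oxacillin, erythromycin, teicoplanin, vancomycin).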

The test system of test [3] is Streptococcus pyogenes. As to the kind of experiment: Antibacterial activity against Streptococcus pyogenes 02A1UC1 strain. A digest of the protocol: as §1
Test [4] has as its system Staphylococcus epidermidis. As to the kind of experiment: Antibacterial activity against oxacillin and teicoplanin resistant Staphylococcus epidermidis 012GO39 strain. A digest of the protocol: as §2
Test [5] has as its system Enterococcus faecium. As to the kind of experiment: Antibacterial activity against vancomycin, teicoplanin and erythromycin resistant Enterococcus faecium 02D31P2 strain. A digest of the protocol: as §2
In test [6] the test system is Staphylococcus aureus. Briefly: Antibacterial activity against Staphylococcus aureus novobiocin resistant strain 011HT1. An outline of the steps: as §1
Test [7] deals with Streptococcus pyogenes. As to the kind of experiment: Compound was evaluated for antibacterial activity, against Streptococcus pyogenes 02A1UC1 strain. A digest of the protocol: as §1
For test [8], the system named is Staphylococcus epidermidis. Briefly: Compound was evaluated for antibacterial activity, against oxacillin and teicoplanin resistant Staphylococcus epidermidis 012GO39 strain. An outline of the steps:
as §2

As a reminder, the MIC is the lowest concentration found to suppress growth.

Converted amounts (≈) assume the structure as drawn.

As for `CONC(=O)c1c(O)oc2c(C)c(O[C@@H]3OC(C)(C)[C@H](OC)[C@@H](OC(=O)c4ccc(C)[nH]4)[C@H]3O)ccc2c1=O`, the MIC was less than 0.04 mg/L in test [1]; 0.08 mg/L (≈ 0.146 µM) in test [2]; 0.15 mg/L (≈ 0.274 µM) in test [3]; less than 0.04 mg/L in test [4]; 2.5 mg/L (≈ 4.57 µM) in test [5]; 5 mg/L (≈ 9.15 µM) in test [6].
In the case of `CO/N=C(\C)c1c(O)oc2c(C)c(O[C@@H]3OC(C)(C)[C@H](OC)[C@@H](OC(=O)c4ccc(C)[nH]4)[C@H]3O)ccc2c1=O`, the MIC in test [1] is 0.15 mg/L (≈ 0.275 µM); in test [2], 5 mg/L (≈ 9.18 µM); in test [3], 0.3 mg/L (≈ 0.551 µM); in test [4], 0.6 mg/L (≈ 1.1 µM); in test [5], 10 mg/L (≈ 18.4 µM); in test [6], 40 mg/L (≈ 73.5 µM).
Consider `CCOC(=O)/C(=N\OC)c1c(O)oc2c(C)c(O[C@@H]3OC(C)(C)[C@H](OC)[C@@H](OC(=O)c4ccc(C)[nH]4)[C@H]3O)ccc2c1=O`, for which the MIC in test [1] was less than 0.04 mg/L; in test [3], 0.15 mg/L (≈ 0.249 µM); in test [5] it was 5 mg/L (≈ 8.3 µM); in test [6], 10 mg/L (≈ 16.6 µM).
Regarding `CO[C@@H]1[C@@H](OC(=O)c2ccc(C)[nH]2)[C@@H](O)[C@H](Oc2ccc3c(O)c(C(=O)NCCN(C)C)c(=O)oc3c2C)OC1(C)C`, the MIC was determined as 0.15 mg/L (≈ 0.255 µM) in test [1]; 0.3 mg/L (≈ 0.511 µM) in test [2]; 1.2 mg/L (≈ 2.04 µM) in test [3]; 10 mg/L (≈ 17 µM) in test [5]; 20 mg/L (≈ 34 µM) in test [6].
As for `CO[C@@H]1[C@@H](OC(=O)c2ccc(C)[nH]2)[C@@H](O)[C@H](Oc2ccc3c(O)c(C(=O)Nc4ccccc4)c(=O)oc3c2C)OC1(C)C`, the MIC is less than 0.04 mg/L in test [1]; 0.08 mg/L (≈ 0.135 µM) in test [2]; 0.6 mg/L (≈ 1.01 µM) in test [3]; less than 0.04 mg/L in test [4]; greater than 40 mg/L in test [5]; 1.2 mg/L (≈ 2.02 µM) in test [6].
`CO[C@@H]1[C@@H](OC(=O)c2ccc(C)[nH]2)[C@@H](O)[C@H](Oc2ccc3c(O)c(/C(C)=N/OCCSc4ncc[nH]4)c(=O)oc3c2C)OC1(C)C`: the MIC in test [1] was 0.3 mg/L (≈ 0.457 µM); in test [2], 0.3 mg/L (≈ 0.457 µM); in test [3] it was 0.3 mg/L (≈ 0.457 µM); in test [4], 0.3 mg/L (≈ 0.457 µM); in test [5], 10 mg/L (≈ 15.2 µM); in test [6] it was 40 mg/L (≈ 60.9 µM).
As for `CO[C@@H]1[C@@H](OC(=O)c2ccc(C)[nH]2)[C@@H](O)[C@H](Oc2ccc3c(O)c(C(C)=O)c(=O)oc3c2C)OC1(C)C`, the MIC in test [1] is less than 0.04 mg/L; in test [2], 0.15 mg/L (≈ 0.291 µM); in test [3] it was 0.15 mg/L (≈ 0.291 µM); in test [4], 0.08 mg/L (≈ 0.155 µM); in test [5] it was 2.5 mg/L (≈ 4.85 µM); in test [6], 5 mg/L (≈ 9.7 µM).
With `CO[C@@H]1[C@@H](OC(=O)c2ccc(C)[nH]2)[C@@H](O)[C@H](Oc2ccc3c(O)c(NC(=O)c4ccc(O)c(CC=C(C)C)c4)c(=O)oc3c2Cl)OC1(C)C` [CHLOROBIOCIN], the MIC in test [1] is less than 0.04 mg/L; in test [2], less than 0.04 mg/L; in test [3] it was less than 0.04 mg/L; in test [4], less than 0.04 mg/L; in test [6] it was 0.15 mg/L (≈ 0.215 µM).
Turning to `CO[C@@H]1[C@@H](OC(=O)c2ccc(C)[nH]2)[C@@H](O)[C@H](Oc2ccc3c(O)c(C(=O)NCCO)c(=O)oc3c2C)OC1(C)C`, the MIC in test [1] was less than 0.04 mg/L; in test [3], 0.15 mg/L (≈ 0.268 µM); in test [4], less than 0.04 mg/L; in test [5] it was 2.5 mg/L (≈ 4.46 µM); in test [6], 2.5 mg/L (≈ 4.46 µM).
Turning to `CCOCC(=O)c1c(O)oc2c(C)c(O[C@@H]3OC(C)(C)[C@H](OC)[C@@H](OC(=O)c4ccc(C)[nH]4)[C@H]3O)ccc2c1=O`, the MIC was less than 0.04 mg/L in test [1]; 0.08 mg/L (≈ 0.143 µM) in test [2]; 0.3 mg/L (≈ 0.536 µM) in test [3]; 0.08 mg/L (≈ 0.143 µM) in test [4]; 5 mg/L (≈ 8.94 µM) in test [5]; 20 mg/L (≈ 35.7 µM) in test [6].
Consider `CO[C@@H]1[C@@H](OC(=O)c2ccc(C)[nH]2)[C@@H](O)[C@H](Oc2ccc3c(O)c(C(N)=O)c(=O)oc3c2C)OC1(C)C`, for which the MIC was less than 0.04 mg/L in test [1], 0.15 mg/L (≈ 0.29 µM) in test [3], 2.5 mg/L (≈ 4.84 µM) in test [5] and 2.5 mg/L (≈ 4.84 µM) in test [6].
On to `CO[C@@H]1[C@@H](OC(=O)c2ccc(C)[nH]2)[C@@H](O)[C@H](Oc2ccc3c(O)c(C(=O)CSC)c(=O)oc3c2C)OC1(C)C`, for which the minimal inhibitory concentration (MIC) in test [1] was less than 0.04 mg/L; in test [3], 0.3 mg/L (≈ 0.534 µM); in test [4] it was 0.08 mg/L (≈ 0.142 µM); in test [5], 5 mg/L (≈ 8.9 µM); in test [6], 5 mg/L (≈ 8.9 µM).
Regarding `COC1[C@@H](OC(N)=O)[C@@H](O)[C@H](Oc2ccc3c(O)c(NC(=O)c4ccc(O)c(CC=C(C)C)c4)c(=O)oc3c2C)OC1(C)C` (single isomer, unassigned) [NOVOBIOCIN], the MIC is less than 0.04 mg/L in test [1]; 0.15 mg/L (≈ 0.245 µM) in test [7]; 0.08 mg/L (≈ 0.131 µM) in test [8]; 0.3 mg/L (≈ 0.49 µM) in test [5]; 20 mg/L (≈ 32.6 µM) in test [6].
For `CO[C@@H]1[C@@H](OC(=O)c2ccc(C)[nH]2)[C@@H](O)[C@H](Oc2ccc3c(O)c(/C(C)=N/OCCN4CCOCC4)c(=O)oc3c2C)OC1(C)C`, the MIC in test [1] came to 0.15 mg/L (≈ 0.233 µM); in test [2], 0.3 mg/L (≈ 0.466 µM); in test [3], 1.2 mg/L (≈ 1.86 µM); in test [4] it was 0.3 mg/L (≈ 0.466 µM); in test [5], 10 mg/L (≈ 15.5 µM); in test [6], 40 mg/L (≈ 62.1 µM).
Regarding `CCOC(=O)c1c(O)oc2c(C)c(O[C@@H]3OC(C)(C)[C@H](OC)[C@@H](OC(=O)c4ccc(C)[nH]4)[C@H]3O)ccc2c1=O`, the MIC in test [1] is 0.3 mg/L (≈ 0.55 µM); in test [2], 2.5 mg/L (≈ 4.58 µM); in test [3], 0.3 mg/L (≈ 0.55 µM); in test [4] it was 0.15 mg/L (≈ 0.275 µM); in test [5], 5 mg/L (≈ 9.17 µM); in test [6] it was greater than 20 mg/L.
As for `CO[C@@H]1[C@@H](OC(=O)c2ccc(C)[nH]2)[C@@H](O)[C@H](Oc2ccc3c(O)c(C(=O)OCC(C)C)c(=O)oc3c2C)OC1(C)C`, the MIC in test [1] stood at 0.08 mg/L (≈ 0.139 µM); in test [2], 2.5 mg/L (≈ 4.36 µM); in test [4], 0.08 mg/L (≈ 0.139 µM); in test [5] it was 5 mg/L (≈ 8.72 µM); in test [6] it was 10 mg/L (≈ 17.4 µM).
